# Compound activity (PubChem)
# A selection follows.
# Apaf1 activ = activates human Apaf-1 apoptosome | activity change, negative = activation, % at 20 µM | 330,000 tested, 0.31% active | Apaf-1 apoptosome caspase-3 activation, DEVD-Rh110 fluorescence; active compounds read low;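 active = activity change at or below -40% at 20 µM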
#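 system = biochemical Apaf-1 apoptosome reconstitution | buffer or medium = 20 mM HEPES pH 7.5 with CHAPS, BSA | also added = dATP and cytochrome c as apoptosome triggers, (Z-DEVD)2-Rh110 substrate | incubation = 30 min compound preincubation and 50 min reaction, both room temperature | measured by = fluorescence, 540 nm emission, 480 nm excitation | read-out basis = Caspase-3 cleavage activity downstream of Apaf-1 activation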
# Rh110 act interf = Rh110 signal interference in Apaf-1 activator counter-screen; shares compounds with Apaf1 activ; Rh110 fluorescence interference, quenched caspase reaction, Ex480/Em540; fluorescence interference (activity change), % at 20 µM, hits read low; 980 tested, under 10 active; AID 504616;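 active = mean activity change at or below -40% when tested at 20 µM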
# Apaf-1 act conf = Apaf-1 (human) activation, single-dose confirmed; shares compounds with Apaf1 activ; reconstituted apoptosome caspase-3 activity, DEVD-Rh110 fluorescence; active compounds read low; activity change, negative = activation, % at 20 µM; 980 tested, 5% active; AID 504617;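 active = mean activity change at or below -40%, meaning activation of 40% or more, at 20 µM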
# Apaf1 act interf = shows fluorescence interference in the Apaf-1 activator assay format; shares compounds with Apaf1 activ; fluorescence interference counterscreen; EC50, µM; 55 tested, under 10 active; AID 588592; call rule not given here
# Active calls of the source: *.
SMILES,Apaf1 activ,others
COc1ccc2ccccc2c1C(O)c1nccn1C (centres undefined),41,
COc1cccc2c(=O)c3cccc(N)c3[nH]c12,70,
CC(=O)c1cccc(NC(=O)CSc2ccc(-c3ccco3)nn2)c1,45,
Cc1cccc(C)c1NC(=O)CSc1nnc(-c2ccco2)c(-c2ccco2)n1,42,
O=C(NCCCn1ccnc1)c1noc2c1CCc1ccccc1-2,47,
Cc1ccc(S(=O)(=O)N2CCN(c3ccc([N+](=O)[O-])c4cccnc34)CC2)cc1,47,
COc1ccc(C2=Nn3c(nnc3-c3ccccc3F)SC2)cc1OC1CCCC1,47,
COc1cccc(-c2sc3ccccc3c2-c2ccc(OCCN(C)C)cc2)c1,76,
O=C(Nc1ccc(Cl)c(Cl)c1)Nc1nc(-c2ccccc2)cs1,-366*,Rh110 act interf=11;Apaf-1 act conf=16
c1ccc2c(C[C@@H]3CNCCN3CCCCC3CCCCC3)cccc2c1,71,
O=C(/C=C/c1ccc(-c2ccccc2[N+](=O)[O-])o1)c1ccco1,43,
Cc1cc2cc(CNC(=O)NC3CCCCC3)ccc2n1C,51,
CN(Cc1ccccc1)c1oc(-c2ccco2)nc1C#N,41,
COc1cccc(-c2sc3ccccc3c2-c2ccc(OCCN3CCCC3)cc2)c1,71,
Cc1cc(N)ccc1N1CCCC1,65,
Cc1nn2c(-c3ccncc3)nnc2c2ccccc12,74,
Cc1nn(-c2ccccc2)c(C)c1CN(C)C(=O)c1ccc(S(=O)(=O)NCc2ccco2)cc1,49,
Clc1ccc(-c2ccc(CNCC3CCCO3)o2)cc1 (centres undefined),-131*,Rh110 act interf=5;Apaf-1 act conf=3
COc1ccc(CN2CCN(C(c3ccc(F)cc3)c3ccc(F)cc3)CC2)c(OC)c1OC,48,
CN(CC(=O)NCc1ccccc1)CC(=O)Nc1ccc(Cl)c(C(F)(F)F)c1,53,
CN(Cc1cnc2nc(N)nc(N)c2n1)c1ccc(C(=O)N[C@@H](CCC(=O)O)C(=O)O)cc1,3,
O=C(NC1(O)C(=O)c2ccccc2C1=O)c1c(Cl)cccc1Cl,96,
CCOC(=O)c1c(C)n(-c2ccc(C)cc2)c2c(C(C(C)=O)C(=O)O)c(Br)c(O)c(O)c12 (centres undefined),50,
CCCN(CC(=O)Nc1ccccc1C)C(=O)C1CC(=O)N(c2ccccc2C(C)CC)C1 (centres undefined),48,
CCOC(=O)c1c(-c2ccc(-c3ccccc3)cc2)csc1NC(=O)CNCCN(C)C,42,
SMILES,Apaf1 activ,others
Cc1cc(NC(=O)c2cccc(S(=O)(=O)N3CCOCC3)c2)no1,-50*,Rh110 act interf=2;Apaf-1 act conf=9
CC(=O)c1c(C)[nH]c(C(=O)CSc2ccc(F)cc2)c1C,-213*,Rh110 act interf=5;Apaf-1 act conf=5
S=C(Nc1ccc2[nH]ccc2c1)NC1CCCCC1,-86*,Rh110 act interf=2;Apaf-1 act conf=21
CSc1ccccc1NC(=O)COc1ccc2c(c1)OCO2,45,
Nc1c(C(=O)NCc2ccco2)c2nc3ccccc3nc2n1CCc1ccc(F)cc1,78,
CC(=C/c1ccco1)/C=N/NC(=O)CSc1nnc(SCc2ccc(C)cc2)s1,-90*,Rh110 act interf=6;Apaf-1 act conf=34
COc1ccc(C[C@H]2CN3C(=NC[C@@H]3Cc3ccccc3)N2CCNC(=O)CCC2CCCCC2)cc1,52,
C[C@@H](CN1CCC[C@H]1CN1C(N)=NC[C@@H]1Cc1ccccc1)N1C[C@@H](Cc2ccccc2)N(CCc2ccc(Cl)c(Cl)c2)C1=N,74,
C/C(=N\NC(=O)Cn1ccc(C(F)(F)F)n1)c1ccc2c(c1)OCO2,-134*,Rh110 act interf=1;Apaf-1 act conf=0
COc1ccc(-c2cc(=O)n(CCC#N)[nH]2)cc1,94,
COc1ccnc(Oc2ccc(F)cc2)c1C#N,-47*,Rh110 act interf=4;Apaf-1 act conf=-1
COC(=O)Nc1nnc(COc2ccccc2)s1,-573*,Rh110 act interf=6;Apaf-1 act conf=11
C#CCOCCOCCOCCNc1nc(N2CCN(C(=O)[C@H](Cc3cc4ccccc4[nH]3)n3cc([C@@H](N)C(C)CC)nn3)CC2)nc(N2CCN(C(=O)[C@H](Cc3cc4ccccc4[nH]3)n3cc([C@@H](N)Cc4ccc(O)cc4)nn3)CC2)n1 (some centres undefined),60,
O=C1/C(=C/c2ccccn2)SC(=S)N1c1ccc(O)cc1,-47*,Rh110 act interf=-1;Apaf-1 act conf=-10
CC(NCc1ccc(OCc2ccc(Cl)cc2)cc1)C(O)c1ccccc1 (centres undefined),41,
